Screening results deposited in PubChem BioAssay by several laboratories.
L major viab = reduces viability of Leishmania major promastigotes | resazurin fluorescence viability | inhibition, % at 10 µM | hit rate 9% among 200,000; in the data active = inhibition above about 50%;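 also: promastigotes grown with compound for 44 hours at 28 °C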
CHOP UPR activ = apoptotic UPR (CHOP) activation; CHO-CHOP luciferase reporter, luminescence; percent of tunicamycin response over DMSO baseline; activation, % at 10 µM; hit rate 0.34% among 330,000;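 active = at 10 µM dose, activation of 40% or more, normalized to positive control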;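 also: 100% = tunicamycin at 10 µg/mL and 0% = DMSO alone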
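Evaluation: % reporter activation, DMSO baseline versus tunicamycin full activation; System: CHO-CHOP luciferase reporter cell line; Input: 500 cells/well; Incubation: 6 h compound treatment, 37 °C; Measured by: Steady-Glo luciferase luminescence; Dosing: one dose, 10 µM in 0.5% DMSO; Buffer or medium: F12 medium, 10% FBS; Benchmarks: positive tunicamycin 10 µg/mL, negative DMSO alone.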
UPR XBP1 act = adaptive UPR (XBP1) activation. AID 463104. CHO-XBP1 luciferase reporter, IRE1-XBP1 UPR activation, luminescence; percent of tunicamycin response, DMSO as zero. activation, % at 20 µM. hit rate 0.33% among 330,000;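 active = versus positive control, 20 µM dose yields 30% or more activation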;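 also: 100% = tunicamycin at 10 µg/mL and 0% = DMSO only wells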
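Assay system: CHO-XBP1 luciferase reporter cells; Schedule: 6 h treatment, 37 °C; Detection: glow luminescence from Steady-Glo reagent; Benchmarks: high control tunicamycin 10 µg/mL final, low control DMSO vehicle only.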
Dynein transport = dynein cargo transport inhibition | 3617.4 mouse cells, GR-EGFP nuclear translocation imaging; test concentration mostly 20 µM; stimulated with dexamethasone, 1 µM; hits give low values | hit rate 0.47% among 220,000 | z-score, hits read low;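 active = plate z-score of nuclear minus cytoplasmic receptor signal below a set negative limit, without overly bright fluorescence or cell loss, cut at about -3.5 in these data, passing the limit was not always enough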;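 also: z-score of nuclear minus cytoplasmic ring GR-EGFP intensity difference per well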
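Buffer or medium: tet-free, stripped-serum medium; reagent: dexamethasone at 1.0 µM final, 30 min; incubation: 48 h induction, 1 h compound, 30 min dex at 37 °C; measured by: formaldehyde fixation, Hoechst nuclear stain, 10x automated fluorescence imaging; read-out: nuclear-to-cytoplasmic GR-EGFP distribution per well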
T cruzi inh = blocks replication of Trypanosoma cruzi | inhibition, % (concentration not given with the values) | T. cruzi beta-gal in NIH3T3, luminescence, 90 h | hit rate 1.4% among 300,000;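 active = mean inhibition across valid replicates above about 55%, limit read from the data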;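 also: signal also drops with host cell toxicity which is not excluded here; 0% = plate median of DMSO wells and 100% = zero luminescence signal; higher percent means less beta-gal luminescence so fewer parasites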
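System: NIH/3T3 fibroblasts plus reporter T. cruzi. Medium: DMEM plus 2% FBS. Probe or stimulus: 5000 reporter trypomastigotes per well. Compound: single 50 nL compound addition per well in DMSO. Incubation: co-culture of at least 90 h after 3 h attachment. Detection: GalScreen β-gal luminescence, detergent lysis, 60 min. Evaluation: parasite load inhibition, %.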
CHOP inh = CHOP inhibition in unfolded protein response. CHO-K1 CHOP-promoter luciferase, tunicamycin-induced, 15-18 h. inhibition, % at 10 µM. hit rate 3.8% among 220,000. AID 2732;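 active = compounds that reduced the stress-induced luciferase reporter signal by more than about 70% of percent inhibition, limit read from the data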;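 also: 0% = tunicamycin plus vehicle and 100% = wells without tunicamycin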
An asterisk follows results filed as active; . = no result given. The sample as a whole holds a higher share of hits than the screen did.

SMILES	L major viab	CHOP UPR activ	UPR XBP1 act	Dynein transport	T cruzi inh	CHOP inh
COC(C(=O)NNS(=O)(=O)c1ccccc1[N+](=O)[O-])c1ccccc1 (configuration not stated)	.	0.9	-1.2	.	-6.5	.
Cc1c(NC(=O)c2cc(Br)ccc2Cl)cccc1-n1cnnn1	.	-0.8	-1.0	.	.	.
CNc1cc(C)nc(N2CCOCC2)n1	.	0.0	-1.7	-0.0551	-14.0	-5.7
C=CC[n+]1c(-c2ccc(C)cc2)csc1Nc1ccc(NC(C)=O)cc1	-5.5	.	.	-0.606	2.0	84.9*
COc1ccc(C)cc1NC(=O)c1sc2ncn(CC(=O)N3CCCCC3)c(=O)c2c1C	.	2.1	2.2	.	-10.8	.
COc1ccc(C(C(=O)NC(C)(C)C)N(C(=O)CCC(=O)Nc2cc(C)on2)c2c(C)cccc2C)cc1 (configuration not stated)	.	3.0	-1.8	.	-2.8	.
CCCOC(=O)c1ccc(-c2ccc(C=O)o2)cc1	44.3	4.4	0.7	-0.874	-10.4	0.9
O=P(O)(C(O)c1ccccc1)C(O)c1ccccc1 (configuration not stated)	.	0.3	2.8	.	-20.6	.
Fc1ccc(-n2cc(-c3ccccc3)[n+]3c2SCC3)cc1	3.1	-1.7	-3.6	0.0285	3.7	18.7
CC(C)(C)c1ccc(OCC(=O)NNC(=O)C2CCCO2)cc1 (configuration not stated)	-5.2	1.1	0.3	0.865	-10.7	7.9
COc1ccc(/C=N/NC(=O)c2[nH]c3ccc(Br)cc3c2-c2ccccc2)c(C(=O)O)c1OC	.	1.4	1.5	-1.05	-13.5	-26.2
O=C1Nc2ccc(Cl)cc2/C1=C/C1CC=CCC1 (configuration not stated)	95.7*	2.2	1.7	0.301	19.9	-0.2
COc1ccc(C(=O)N2CCC(C(=O)Nc3ccc4c(c3)OCO4)CC2)cc1	52.3*	-0.2	1.9	-0.3	6.3	19.2
C=CCc1cccc(/C=N/NC(=O)CNc2cccc3ccccc23)c1O	-13.9	1.5	3.6	-0.0768	37.6	41.5
O=C(NCc1ccc(F)cc1)c1ccccc1OCc1ccccc1	79.5*	1.0	0.9	0.626	14.8	16.1
CN=c1scc(-c2ccc(OC)cc2)n1/N=C(\C)c1cccnc1	16.1	2.0	-3.3	-0.733	58.4*	29.4
Cc1ccc(C)c(OCCCCN2CCCCC2)c1	.	0.2	-1.8	.	11.6	.
O=C(Nc1nnc(COc2ccc(Cl)cc2)s1)c1ccc([N+](=O)[O-])cc1	-5.1	-1.5	-2.0	-0.0759	1.1	18.9
c1ccc(-c2csc3ncnc(N4CCc5ccccc5C4)c23)cc1	89.3*	.	.	-0.764	23.0	85.8*
N#Cc1cnn(-c2nc3sc4c(c3c(=O)[nH]2)CCCC4)c1N	93.6*	0.2	2.1	-0.173	53.1	-3.9
O=C(C1CCC1)N1CCC(O)(c2cccc(F)c2)CC1	-10.4	0.4	3.8	-0.752	-5.3	8.0
C(=N\NC1=Nc2cccc3cccc1c23)/c1ccccn1	100.3*	.	.	-1.46	65.4*	66.1
COc1ccc(-n2nc(C(=O)NCC(=O)NC3CCCCC3)c3ccccc3c2=O)cc1	.	1.9	-3.4	.	-10.1	.
CCOc1ccc2nc(SCC(=O)NC3CC3)sc2c1	.	2.3	-0.7	.	-12.9	.
O=C(Nc1nc(-c2ccccn2)cs1)c1cc2ccccc2o1	100.1*	2.7	-1.8	1.39	76.9*	-19.9
SMILES	L major viab	CHOP UPR activ	UPR XBP1 act	Dynein transport	T cruzi inh	CHOP inh
CCN(C(=O)COc1ccc(C)nc1[N+](=O)[O-])C1CCS(=O)(=O)C1 (configuration not stated)	51.3*	5.8	0.5	-0.296	-8.3	36.4
CC1(C)C(N(O)C(=O)Nc2ccc(Cl)cc2)N(c2ccc(Cl)cc2)C(=O)N1CC(=O)NN (configuration not stated)	100.3*	-2.0	-3.0	-0.701	-5.6	-11.0
CCOC(=O)Cc1cc(-c2ccc(OC)cc2)nc2ccc3ccccc3c12	98.7*	1.4	-1.9	0.207	44.0	23.5
COC(=O)[C@@H]1Cc2c([nH]c3ccccc23)C(C)(C)N1C(=O)CCl	.	8.5	9.7	.	62.7*	.
COC(=O)c1cc2c(-c3ccccc3)cc3ccccn3c-2c1C(=O)OC	88.3*	-1.1	6.3	0.899	37.0	15.4
CC1Cc2ccccc2N1C(=O)Cn1c(=O)oc2cc(S(=O)(=O)N3CCCCC3)ccc21 (configuration not stated)	99.7*	-2.5	-1.3	-0.9	6.6	41.0
O=C(CSc1cccc[n+]1[O-])c1ccccc1Br	98.6*	-0.6	7.5	1.98	53.1	-21.5
CCOc1ccc(-c2nnc(-c3ccccc3)n2-c2ccccc2)cc1	65.2*	1.9	1.4	0.093	23.9	34.7
Cc1ccc(S(=O)(=O)NCC(c2cccnc2)N2CCN(Cc3ccccc3)CC2)cc1 (configuration not stated)	.	-1.4	-2.7	.	57.0*	.
Fc1ccc(C2CCCN2Cc2nc(CC3CC3)no2)cc1 (configuration not stated)	56.6*	-0.9	-3.1	0.118	13.6	51.6
Cc1ccc(S(=O)(=O)N2CCOCC2)cc1C(=O)OCC(=O)NC1CC1	.	0.5	-0.7	.	.	.
O=C(COC(=O)CCSc1ccccc1)Nc1cc(F)ccc1F	-1.8	-1.3	-1.7	-0.593	-9.8	36.1
CCCCn1nnc(NC(=O)c2ccc(-c3cccc([N+](=O)[O-])c3)o2)n1	55.6*	-0.2	-0.1	-0.996	12.2	10.4
Cc1nnc(NC(=O)c2ccc(S(=O)(=O)N(C)c3ccccc3)cc2)s1	.	0.2	0.0	.	.	.
COC(=O)C(CCSC)NC(=O)CNS(=O)(=O)c1ccc(Br)cc1 (configuration not stated)	-2.0	0.5	0.9	0.237	-5.5	80.5*
Cc1ccc(CN2C(=O)c3ccccc3NC2c2ccccn2)cc1 (configuration not stated)	62.6*	0.8	4.1	1.91	-4.9	-0.8
C=CCOc1ccc(/C=N/NC(=O)CC(=O)NC2CCCCC2)cc1	.	-1.1	-5.2	.	-4.7	.
O=C(CSc1nc(-c2ccccc2)cc(C(F)(F)F)n1)NCc1ccco1	0.8	-1.0	-1.9	-1.57	11.0	11.7
CC(C)(C)c1nc2ccccc2c2nnc(SCC(=O)Nc3nccs3)n12	2.9	5.9	16.9	0.828	-12.0	78.0*
Cc1cccc(C(=O)NC2CCN(C(=O)NCc3ccccc3)CC2)c1	.	2.8	-2.1	.	1.2	.
CCCCOC(=O)C(C#N)c1nc2ccccc2nc1N1CCN(Cc2ccc3c(c2)OCO3)CC1 (configuration not stated)	69.2*	-0.9	-4.4	0.515	.	19.1
Cc1ccc(S(=O)(=O)N2CCC3(CC2)OCCN3S(=O)(=O)c2c(C)cc(C)cc2C)cc1	.	0.1	-2.5	.	38.6	.
CC1(c2nnc(Cc3ccccc3)o2)CC(c2ccccc2[N+](=O)[O-])=NO1 (configuration not stated)	.	-0.3	-1.4	.	10.2	.
